In ChEMBL document CHEMBL1811783, “Positive GABA(A) receptor modulators from Acorus calamus and structural analysis of (+)-dioxosarcoguaiacol by 1D and 2D NMR and molecular modeling” (J Nat Prod, 2011) one finds Emax, EC50 and Activity data, which are given here for 10 compounds.

What all share (assay type): cell-based
Assay [1] has as its system Oocyte. The assay can be described thus: Allosteric modulation of rat gamma-aminobutyric acid receptor A alpha1beta2gamma2S expressed in Xenopus oocytes assessed as potentiation of GABA-mediated chloride current at 0.1 to 1000 uM after 20 secs by voltage clamp assay. The method, boiled down:
(§1)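 Rat α1β2γ2S cRNAs (1:1:10) injected into collagenase-defolliculated Xenopus oocytes, stored at 18 °C, recorded days 1–5. Two-microelectrode voltage clamp at −70 mV in 90 mM NaCl/1 mM KCl/1 mM MgCl2/1 mM CaCl2/5 mM HEPES pH 7.4. Compounds at 0.1–1000 μM co-applied by fast perfusion with GABA at EC5–10, determined from a 0.1 μM–1 mM GABA concentration–response. Read-out: IGABA potentiation.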

Assay [2] can be described thus: Allosteric modulation of rat gamma-aminobutyric acid receptor A alpha1beta2gamma2S expressed in Xenopus oocytes assessed as potentiation of GABA-mediated chloride current after 20 secs by voltage clamp assay. To be noted: Oocyte. The method, boiled down: as §1
The test system of assay [3] is Oocyte. The assay can be described thus: Allosteric modulation of gamma-aminobutyric acid receptor A alpha1beta2gamma2S expressed in Xenopus oocytes assessed as potentiation of GABA-mediated chloride current at 1 uM by voltage clamp assay. The method, boiled down:
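Rat α1β2γ2S cRNAs (1:1:10) injected into collagenase-defolliculated oocytes, stored at 18 °C, recorded days 1–5. Two-microelectrode voltage clamp at −70 mV in HEPES-buffered bath (pH 7.4). Compound in bath solution with GABA EC5–10 (from a 0.1 μM–1 mM GABA concentration–response) applied by automated fast perfusion at 300 μL/s. Read-out is IGABA potentiation.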

Take `C=C[C@]1(C)CC[C@@H](C(C)C)C(=O)[C@H]1C(=C)C`: the Emax in assay [1] is 669%. Moreover, the EC50 in assay [2] was found to be 64.8 µM.

Turning to `C=C[C@]1(C)CC[C@@H](C(C)C)C(=O)C1=C(C)C`, the maximal response (Emax) in assay [1] was found to be 164%. The EC50 in assay [2] amounted to 109 µM.

As for `Cc1nnc2n1-c1ccc(Cl)cc1C(c1ccccc1Cl)=NC2`, in assay [3], the Activity was 253%.

As for `CC1=C2[C@H](/C=C(\C)C(=O)O)CC[C@@H](C)[C@H]2CC1`, the Activity in assay [3] was 400%.

With `C[C@@H]1CCC2=C1C=C1C(C)(C)OO[C@@]1(O)C[C@H]2C`, the Emax in assay [1] was 588%. The EC50 in assay [2] turned out to be 65.3 µM.

For the compound `CCc1cc2c(s1)N(C)C(=O)CN=C2c1ccccc1Cl`, the Activity in assay [3] worked out at 260%.

With `C/C=C\c1cc(OC)c(OC)cc1OC` [CIS-ASARONE], in assay [1], the Emax came to 1200%. For the same compound, in assay [2], the concentration giving a half-maximal response (EC50) was 172 µM.

As to `C=C1CC/C=C(\C)CC[C@@H](C(C)C)C(=O)C1`, in assay [1], the maximal response (Emax) was found to be 886%. Also, in assay [2], the EC50 amounted to 135 µM.

With `Cc1ncc2n1-c1ccc(Cl)cc1C(c1ccccc1F)=NC2`, the Activity in assay [3] was 342%.

Turning to `CC1=CC[C@]2(CC1=O)[C@@H](C)CC[C@H]2C(C)C`, in assay [1], the Emax stood at 241%. Also, in assay [2], the concentration for a half-maximal effect (EC50) was determined as 34 µM.
